Where two headings read alike, the source gives them in different places.

As usually defined, the EC50 is the concentration at which the effect is half-maximal. For orientation: IC50 means the concentration needed to halve the response being measured.

The target in assay [1] is T1, EBI2 (Homo sapiens, UniProt P32249). Type of assay: cell-based.
In assay [2] the test system is EBV-infected human B cell line. Kind of assay: Transwell migration of EBV-infected B cells. The following applies: transwell assay; bell shaped activity curve. Type of assay: cell-based. The essentials: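 Transwell chemotaxis of an EBV-infected human B cell line toward oxysterol test compounds in the lower chamber. Samples run in duplicate.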
The next assay relates to RS11846 cells. Kind of assay: Transwell migration of RS11846 cells. Conditions: transwell assay. It counts as cell-based.
Assay [3] deals with bone marrow-derived dendritic cells. Nature of the assay: Transwell migration of bone marrow-derived dendritic cells. It counts as cell-based, mice. The following applies: transwell assay. In outline: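 Dendritic cells derived from the bone marrow of wild-type and Ebi2(−/−) mice, tested side by side for transwell migration toward oxysterol test compounds. Samples run in quadruplicate.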

Assay [4] has as its system 8 different nuclear hormone receptors including LXR. Nature of the assay: Panel of reporter gene assays against nuclear hormone receptors. It counts as cell-based. Conditions: 8 nuclear hormone receptors including LXR.
Assay [5] concerns EBI2 expressing cell line (M12). Nature of the assay: Migration bioassay with EBI2 expressing reporter cell line. Conditions: attraction of EBI2 expressing cell line (Fig. S8c). It counts as cell-based. In outline:
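Chemoattraction bioassay: M12 reporter cells, with or without EBI2, exposed to the oxysterol ligand; read-out is migration of cells toward it. The same assay was also run on spleen and lymph node tissue extracts from wild-type and Ch25h-deficient mice.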

Another assay relates to 31 different GPCRs. Nature of the assay: Panel of GPCR assays. Type of assay: cell-based.
In assay [6] the target is T1, EBI2. Nature of the assay: Calcium mobilization. It counts as cell-based. In general terms: Calcium flux is commonly read through the fluorescence of an indicator in the cells.
The test system of assay [7] is Parental cells lacking the EBI2 receptor. Nature of the assay: Calcium mobilization in parental cell line lacking EBI2. It counts as cell-based. Conditions: parental cell line without EBI2.
Assay [8] concerns the target T1, EBI2. Kind of assay: Radioligand binding to membranes from EBI2 expressing CHO cells.
Assay [9] concerns the target T1, EBI2. Kind of assay: GTPγ35S binding functional assay. Type of assay: biochemical. A general note: GTPγS is a poorly hydrolysed GTP analogue; its binding reports G protein activation.
In assay [10] the test system is Membranes from parental cells lacking EBI2 receptor. Kind of assay: Radioligand binding to membranes from parental cells lacking EBI2. The following applies: data not shown.
Setting [11] is: read-out: [^3H]-7α, 25-OHC Binding IC50, displacement of 10 nM 3H-7α, 25-OHC from membranes of EBI2 expressing CHO cells, n = 3-4, ± standard deviation.
Setting [12] is: read-out: GTPγ^35S Binding EC50, n = 3-4, ± standard deviation.
Setting [13] is: read-out: Ca^2+ Fluorescence EC50, FLIPR, CHO cells stably expressing EBI2, n = 3-4, ± standard deviation.

T1 sequence (P32249 whole entry): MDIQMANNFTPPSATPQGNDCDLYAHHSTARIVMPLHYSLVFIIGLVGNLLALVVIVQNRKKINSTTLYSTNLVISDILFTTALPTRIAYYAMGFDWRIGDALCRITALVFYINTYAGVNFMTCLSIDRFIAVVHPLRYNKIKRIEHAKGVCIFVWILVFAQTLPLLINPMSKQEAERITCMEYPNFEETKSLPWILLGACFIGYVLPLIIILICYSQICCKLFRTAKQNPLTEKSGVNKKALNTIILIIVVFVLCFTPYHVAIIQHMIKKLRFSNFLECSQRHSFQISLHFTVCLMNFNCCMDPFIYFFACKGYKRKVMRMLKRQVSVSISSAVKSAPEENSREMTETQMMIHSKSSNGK

Take `CO[C@H]1C=C2C[C@@H](O)CC[C@]2(C)[C@H]2CC[C@]3(C)[C@@H]([C@H](C)CCCC(C)C)CC[C@H]3[C@H]12` [7-methoxy derivate of 7β-OHC]: the “activation of EBI2” value at EBI2 [1] (initial test of candidates (Fig. S3)) was “did not activate EBI2”.
As to `C[C@H](CCCC(C)(C)O)[C@H]1CC[C@H]2[C@@H]3[C@H](O)C=C4C[C@@H](O)CC[C@]4(C)[C@H]3CC[C@]12C` [7α, 25-OHC, 5-cholesten-3β, 7α, 25-triol], the “chemoattraction of EBV-infected B cells” value in assay [2] is “can potently attract”. For the same compound, in the assay with RS11846 cells (bell shaped activity curve), the “chemoattraction of RS11846 cells” value was “can potently attract”. In assay [3], the “migration of BMDC from wild type and Ebi2(−/−) animals” value was “only wild type cells migrate”. For the same compound, the “interaction with nuclear hormone receptors” value in assay [4] is “In none of these assays did we see a significant interaction”. Besides, the sensitivity of bioassay entry in assay [5] was “subnanomolar sensitivity”. Further, in the assay on 31 different GPCRs, the “interaction with other GPCRs” value is on record as “In none of these assays did we see a significant interaction”. For the same compound, the concentration for a half-maximal effect (EC50) at EBI2 [6] turned out to be 2 ± 2 nM. Also, the “calcium response of parental cells lacking EBI2” value in assay [7] is on record as “did not respond”.
Consider `C[C@@H](CO)CCC[C@@H](C)[C@H]1CC[C@H]2[C@@H]3[C@H](O)C=C4C[C@@H](O)CC[C@]4(C)[C@H]3CC[C@]12C` [7α, 27-OHC], for which, at EBI2 [8] (setting [11]), the IC50 was 362 ± 32 nM. For the same compound, the “interaction with nuclear hormone receptors” value in assay [4] is “In none of these assays did we see a significant interaction”. Also, the figures for the EC50 on EBI2 [9] (setting [12]) and at EBI2 [6] (setting [13]) were 5 ± 2 nM and 5 ± 4 nM, respectively. For the same compound, in the assay with 31 different GPCRs, the “interaction with other GPCRs” value is “In none of these assays did we see a significant interaction”.
At EBI2 [1], `C[C@H](CCCC(C)(C)O)[C@H]1CC[C@H]2[C@@H]3[C@@H](O)C=C4C[C@@H](O)CC[C@]4(C)[C@H]3CC[C@]12C` [7β, 25-OHC, cholest-5-ene-3β, 7β, 25-triol] gave an EC50 of approximately 50 nM.
For `C[C@@H](CO)CCC[C@@H](C)[C@H]1CC[C@H]2[C@@H]3[C@@H](O)C=C4C[C@@H](O)CC[C@]4(C)[C@H]3CC[C@]12C` [7β, 27-OHC], the IC50 on EBI2 [8] (setting [11]) was more than 10000 nM. Further, the EC50 at EBI2 [9] (setting [12]) is 125 ± 66 nM; at EBI2 [6] (setting [13]) it was 310 ± 261 nM.
Taken in the same sequence, the figures for `C[C@H](CCCC(C)(C)O)[C@H]1CC[C@H]2[C@@H]3CC=C4C[C@@H](O)CC[C@]4(C)[C@H]3CC[C@]12C` [25-OHC] were more than 10000 nM, 727 ± 232 nM and 3030 ± 2640 nM.
Consider `[3H]C1(O)C=C2CC(O)CCC2(C)C2CCC3(C)C(C(C)CCCC(C)(C)O)CCC3C21` (stereo not drawn) [[^3H]-7α, 25-OHC], for which the “binding of radioligand to membranes from parental cells” value in [10] is “did not bind”.
As for `[3H]C1(O)C=C2CC(O)CCC2(C)C2CCC3(C)C(C(C)CCCC(C)(C)O)CCC3C21` (stereo not drawn) [[^3H]-7β, 25-OHC], on EBI2 [8] (EBI2 membranes), the “specific binding of radioligand to EBI2 membranes” value was “no specific binding”.
In turn, `CC(C)CCC[C@@H](C)[C@H]1CC[C@H]2[C@@H]3CC=C4C[C@@H](O)CC[C@]4(C)[C@H]3CC[C@]12C` [cholesterol] registered an IC50 at EBI2 [8] of more than 10000 nM. In addition, the EC50 on EBI2 [9] and at EBI2 [6] was more than 10000 nM each time.
Turning to pertussis toxin, in the assay on RS11846 cells (presence of pertussis toxin), the “effect on oxysterol-mediated attraction of RS11846 cells” value is “could be blocked”.
